# What was measured:
# [1] = molecular target: T1, Proteinase-activated receptor 1 (Homo sapiens, UniProt P25116); experiment: Displacement of [3H]haTRAP from PAR1 in human platelet membranes after 60 mins by scintillation counting analysis; type: cell membranes
# T1 sequence (P25116 whole entry): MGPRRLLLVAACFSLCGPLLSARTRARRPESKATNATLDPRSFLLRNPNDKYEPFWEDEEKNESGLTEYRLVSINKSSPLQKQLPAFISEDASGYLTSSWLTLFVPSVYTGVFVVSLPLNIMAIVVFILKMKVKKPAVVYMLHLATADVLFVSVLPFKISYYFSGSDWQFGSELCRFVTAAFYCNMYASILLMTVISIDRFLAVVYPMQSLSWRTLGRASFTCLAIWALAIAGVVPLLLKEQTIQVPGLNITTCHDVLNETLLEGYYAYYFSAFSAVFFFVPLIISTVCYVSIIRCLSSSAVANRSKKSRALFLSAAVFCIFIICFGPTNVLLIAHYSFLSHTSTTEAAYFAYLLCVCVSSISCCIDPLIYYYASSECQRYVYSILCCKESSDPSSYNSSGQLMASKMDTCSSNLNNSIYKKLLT
# How it was run: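 Radioligand binding to PAR1 using a tritiated peptide ligand, phenylalanine-arginine-cyclohexylalanine-homoarginine-[³H]-tyrosine-NH₂, reported as IC50. Each value is the average of three measurements. Racemic mixtures were tested without separation. Vorapaxar, synthesized in-house, was included as the reference standard.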
# [2] = Cytotoxicity against human HepG2 cells assessed as ATP contents at 30 uM after 24 hrs relative to control; type: cell-based; conditions: read-out: Activity
# How it was run: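 HepG2 cells were exposed to compound at 30 μM. Cellular ATP content was measured 24 h after compound addition and expressed as % of vehicle-treated control.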
# [3] = Metabolic stability in human liver microsomes assessed as time when 50% of compound remains; type: ADME; conditions: read-out: Time
# [4] = Metabolic stability in rat liver microsomes assessed as time when 50% of compound remains; type: ADME; conditions: read-out: Time
IC50 [1] [nM],half-life [3] [min],half-life [4] [min],Compound,"viability at 24 h, 30 µM [2] [%]"
220,–,–,OC1C[C@@H]2CCCC[C@@H]2[C@H]1/C=C/c1ccc(-c2cccc(F)c2)cn1 (mixture of isomers),–
280,–,–,Fc1cccc(-c2ccc(/C=C/[C@H]3C(OCc4ccccc4)C[C@@H]4CCCC[C@@H]43)nc2)c1 (mixture of isomers),–
6.4,3.5,6.5,CS(=O)(=O)OC1C[C@@H]2CCCC[C@@H]2[C@H]1/C=C/c1ccc(-c2cccc(F)c2)cn1 (mixture of isomers),94
120,–,–,CN(C)C(=S)OC1C[C@@H]2CCCC[C@@H]2[C@H]1/C=C/c1ccc(-c2cccc(F)c2)cn1 (mixture of isomers),–
980,–,–,COC(=O)NC1C[C@@H]2CCCC[C@@H]2[C@H]1/C=C/c1ccc(-c2cccc(F)c2)cn1 (mixture of isomers),–
7800,–,–,CC(C)(C)OC(=O)NC1C[C@@H]2CCCC[C@@H]2[C@H]1/C=C/c1ccc(-c2cccc(F)c2)cn1 (mixture of isomers),–
53,–,–,CC(=O)NC1C[C@@H]2CCCC[C@@H]2[C@H]1/C=C/c1ccc(-c2cccc(F)c2)cn1 (mixture of isomers),–
1.3,2.5,2.2,CN(C1C[C@@H]2CCCC[C@@H]2[C@H]1/C=C/c1ccc(-c2cccc(F)c2)cn1)S(C)(=O)=O (mixture of isomers),95
8.6,4.4,6.7,O=C1NCC2(C[C@@H]3CCCC[C@@H]3[C@H]2/C=C/c2ccc(-c3cccc(F)c3)cn2)O1 (mixture of isomers),101
43,–,–,COC1(C)C[C@@H]2CCCC[C@@H]2[C@H]1/C=C/c1ccc(-c2cccc(F)c2)cn1 (mixture of isomers),–
67,–,–,COC1C[C@@H]2CCCC[C@@H]2[C@H]1/C=C/c1ccc(-c2cccc(F)c2)cn1 (mixture of isomers),–
67,–,–,CC(=O)OC1C[C@@H]2CCCC[C@@H]2[C@H]1/C=C/c1ccc(-c2cccc(F)c2)cn1 (mixture of isomers),–
360,–,–,O=C(Nc1ccccc1)OC1C[C@@H]2CCCC[C@@H]2[C@H]1/C=C/c1ccc(-c2cccc(F)c2)cn1 (mixture of isomers),–
230,–,–,NC1C[C@@H]2CCCC[C@@H]2[C@H]1/C=C/c1ccc(-c2cccc(F)c2)cn1 (mixture of isomers),–
2000,–,–,CCOC(=O)NC1C[C@@H]2CCCC[C@@H]2[C@H]1/C=C/c1ccc(-c2cccc(F)c2)cn1 (mixture of isomers),–
50,273,105,CS(=O)(=O)NC1C[C@@H]2CCCC[C@@H]2[C@H]1/C=C/c1ccc(-c2cccc(F)c2)cn1 (mixture of isomers),–
230,–,–,O=C(NC1C[C@@H]2CCCC[C@@H]2[C@H]1/C=C/c1ccc(-c2cccc(F)c2)cn1)C1CC1 (mixture of isomers),–
5.4,5.6,5.2,CC(=O)N(C)C1C[C@@H]2CCCC[C@@H]2[C@H]1/C=C/c1ccc(-c2cccc(F)c2)cn1 (mixture of isomers),98
33,–,–,CC1(O)C[C@@H]2CCCC[C@@H]2[C@H]1/C=C/c1ccc(-c2cccc(F)c2)cn1 (mixture of isomers),–
2.7,4.3,5.8,CC1(OC(N)=O)C[C@@H]2CCCC[C@@H]2[C@H]1/C=C/c1ccc(-c2cccc(F)c2)cn1 (mixture of isomers),99
470,–,–,Fc1cccc(-c2ccc(/C=C/[C@@H]3[C@H]4CCCC[C@@H]4CC34OCCO4)nc2)c1 (racemic),–
2100,–,–,Fc1cccc(-c2ccc(/C=C/[C@H]3[C@H]4CCCC[C@H]4CC34OCCO4)nc2)c1 (racemic),–
1100,–,–,O=C1C[C@@H]2CCCC[C@@H]2[C@H]1/C=C/c1ccc(-c2cccc(F)c2)cn1 (racemic),–
26,4.5,3.4,Fc1cccc(-c2ccc(/C=C/[C@@H]3[C@H]4CCCC[C@H]4CC34OCCO4)nc2)c1 (racemic),97
1.1,83.2,32.4,CCOC(=O)N[C@@H]1CC[C@@H]2[C@@H](C1)C[C@H]1C(=O)O[C@H](C)[C@H]1[C@H]2/C=C/c1ccc(-c2cccc(F)c2)cn1 [VORAPAXAR],102

# Source: ChEMBL document CHEMBL3091395, “Discovery of Octahydroindenes as PAR1 Antagonists” (ACS Med Chem Lett, 2013)
